According to ChEMBL document CHEMBL1944532, “Synthesis and evaluation of anticancer activity of some novel 6-aryl-2-(p-sulfamylphenyl)-pyridazin-3(2H)-ones” (Eur J Med Chem, 2012):
The source made the active and inactive calls. The rule behind the calls is not given here.

Experiments:
Hs-578T = experiment: Cytotoxicity against human Hs578T cells after 48 hrs by SRB assay; assay type: functional
Outline: (§1)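 NCI ~60-line panel in RPMI-1640 with 5% fetal calf serum and 2 mM L-glutamine, pre-incubated 24 h. Compound in DMSO tested at five 10-fold concentrations (10^-4 to 10^-8 M) with 48 h continuous exposure. Growth measured by sulforhodamine B protein assay. GI50 (50% net growth inhibition), TGI (total inhibition) and LC50 (50% net cell death) derived from dose-response.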

SK-MEL-2 = experiment: Cytotoxicity against human SK-MEL-2 cells assessed as cell growth at 10 uM after 48 hrs by SRB assay; assay type: functional; settings: SK-MEL-2, 48 h, read-out: Activity
Outline: (§2)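 NCI primary one-dose screen at 10^-5 M against the full panel of about 60 human tumour cell lines, run to the NCI Drug Evaluation Branch protocol.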

NCI/ADR-RES = experiment: Cytotoxicity against human NCI/ADR-RES cells assessed as cell growth at 10 uM after 48 hrs by SRB assay; assay type: functional; settings: read-out: Activity
Outline: (§3)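 NCI primary single-dose screen at 10^-5 M against the full panel of about 60 human tumor cell lines. Cells were in RPMI-1640 with 5% fetal calf serum and 2 mM L-glutamine and preincubated 24 h. Compound was given in DMSO with 48 h exposure. Growth was estimated by sulforhodamine B protein assay.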

COLO 205 = experiment: Cytotoxicity against human COLO205 cells after 48 hrs by SRB assay; assay type: functional; settings: COLO 205, 48 h; outline: as §1
HOP-92 = experiment: Cytotoxicity against human HOP92 cells assessed as cell growth at 10 uM after 48 hrs by SRB assay; assay type: functional; settings: HOP-92, 48 h, read-out: Activity
Outline: (§4)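 NCI primary single-dose screen at 10^-5 M against the ~60 human tumour cell line panel. Cells grown in RPMI-1640 with 5% fetal calf serum and 2 mM L-glutamine and pre-incubated 24 h before compound addition. Compound added from DMSO solution with 48 h exposure. Growth read by sulforhodamine B protein staining.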

786-0 = experiment: Cytotoxicity against human 786-0 cells after 48 hrs by SRB assay; assay type: functional; settings: 786-0, 48 h; outline: as §1
NCI-H226 = experiment: Cytotoxicity against human NCI-H226 cells after 48 hrs by SRB assay; assay type: functional; settings: NCI-H226, 48 h
Outline: (§5)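 NCI five-dose screen on the ~60-line human tumor panel. Cells grown in RPMI-1640 with 5% fetal calf serum and 2 mM L-glutamine, seeded at line-dependent density and preincubated 24 h. Compound added from DMSO at 10-fold dilutions from 10^-4 to 10^-8 M, continuous exposure 48 h. Growth read by sulforhodamine B protein stain. GI50, TGI and LC50 derived per line.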

SF-295 = experiment: Antitumor activity against human SF295 cells implanted in mouse dosed qd for 4 days by formazan dye-based hollow fiber assay; assay type: functional, organism-based
Outline: (§6)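 Cells grown inside polyvinylidene fluoride hollow fibers; each line implanted into both intraperitoneal and subcutaneous compartments in mice. Compound given ip at two doses on a QD x 4 schedule. Fibers then recovered and viable cell mass measured by formazan dye conversion. Scored 2 per dose giving ≥50% reduction in viable cell mass (%T/C 50).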

UO-31 = experiment: Cytotoxicity against human UO31 cells after 48 hrs by SRB assay; assay type: functional; settings: UO-31, 48 h
Outline: (§7)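 NCI 60-cell-line five-dose screen. Cells were grown in 1640 medium with 5% fetal calf serum and 2 mM L-glutamine, with inoculum density set by cell line, and pre-incubated 24 h. Compound in DMSO was added at 10^-4 to 10^-8 M (10-fold steps) with 48 h continuous exposure. Growth was read by SRB protein assay, and GI50, TGI and LC50 were derived from dose-response.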

SK-OV-3 [1] = experiment: Cytotoxicity against human SKOV3 cells after 48 hrs by SRB assay; assay type: functional; settings: SK-OV-3, 48 h; outline: as §7
NCI-H322M = experiment: Cytotoxicity against human NCI-H322M cells after 48 hrs by SRB assay; assay type: functional; outline: as §5
PC-3 = experiment: Cytotoxicity against human PC3 cells assessed as cell growth at 10 uM after 48 hrs by SRB assay; assay type: functional; settings: PC-3, 48 h, read-out: Activity; outline: as §3
KM12 = experiment: Cytotoxicity against human KM12 cells after 48 hrs by SRB assay; assay type: functional; settings: KM12, 48 h; outline: as §5
NCI-H23 [2] = experiment: Cytotoxicity against human NCI-H23 cells after 48 hrs by SRB assay; assay type: functional; settings: NCI-H23, 48 h; outline: as §5
SK-OV-3 [3] = experiment: Cytotoxicity against human SKOV3 cells assessed as cell growth at 10 uM after 48 hrs by SRB assay; assay type: functional; settings: SK-OV-3, 48 h, read-out: Activity; outline: as §2
OVCAR-8 = experiment: Cytotoxicity against human OVCAR8 cells assessed as cell growth at 10 uM after 48 hrs by SRB assay; assay type: functional; settings: OVCAR-8, 48 h, read-out: Activity; outline: as §3
NCI-H23 [4] = experiment: Antitumor activity against human NCI-H23 cells implanted in mouse dosed qd for 4 days by formazan dye-based hollow fiber assay; assay type: functional, organism-based; outline: as §6
NCI-H522 = experiment: Cytotoxicity against human NCI-H522 cells after 48 hrs by SRB assay; assay type: functional; settings: NCI-H522, 48 h; outline: as §5
HOP-62 = experiment: Cytotoxicity against human HOP62 cells assessed as cell growth at 10 uM after 48 hrs by SRB assay; assay type: functional; settings: HOP-62, 48 h, read-out: Activity; outline: as §4
ACHN = experiment: Cytotoxicity against human ACHN cells after 48 hrs by SRB assay; assay type: functional; outline: as §1
BT-549 = experiment: Cytotoxicity against human BT549 cells after 48 hrs by SRB assay; assay type: functional; settings: BT-549, 48 h; outline: as §1
RPMI-8226 = experiment: Cytotoxicity against human RPMI8226 cells assessed as cell growth at 10 uM after 48 hrs by SRB assay; assay type: functional; settings: RPMI-8226, 48 h, read-out: Activity; outline: as §3
SK-MEL-28 = experiment: Cytotoxicity against human SK-MEL-28 cells after 48 hrs by SRB assay; assay type: functional; settings: SK-MEL-28, 48 h; outline: as §7

CCc1ccc(-c2ccc(=O)n(-c3ccc(S(N)(=O)=O)cc3)n2)cc1
LC50 (50% net cell kill) (Hs-578T): > 100 µM
GI50 (Hs-578T; read-out: GI50): 1.03 µM
GI50 (Hs-578T; read-out: pGI50 (converted)): 1.02 µM
TGI (Hs-578T; read-out: pTGI (converted)): 17 µM
growth at 10 µM (SK-MEL-2): 1.5%
growth at 10 µM (NCI/ADR-RES): 1%
LC50 (COLO 205): > 100 µM
GI50 (COLO 205; read-out: GI50): 0.976 µM
GI50 (COLO 205; read-out: pGI50 (converted)): 0.977 µM
TGI (COLO 205; read-out: pTGI (converted)): 30.9 µM
growth at 10 µM (HOP-92): 65.8%
LC50 (50% net cell kill) (786-0): > 100 µM
GI50 (786-0; read-out: GI50): 10.2 µM
GI50 (786-0; read-out: pGI50 (converted)): 10.2 µM
TGI (786-0; read-out: pTGI (converted)): 63.1 µM
LC50 (NCI-H226): > 100 µM
GI50 (NCI-H226; read-out: GI50): 13.5 µM
GI50 (NCI-H226; read-out: pGI50 (converted)): 13.5 µM
TGI (NCI-H226; read-out: pTGI): > 100 µM
Activity (SF-295): inactive
LC50 (UO-31): > 100 µM
GI50 (UO-31; read-out: GI50): > 100 µM
GI50 (UO-31; read-out: pGI50 (converted)): > 100 µM
TGI (UO-31; read-out: pTGI): > 100 µM
LC50 (SK-OV-3 [1]): > 100 µM
GI50 (SK-OV-3 [1]; read-out: GI50): 4.02 µM
GI50 (SK-OV-3 [1]; read-out: pGI50 (converted)): 3.98 µM
TGI (SK-OV-3 [1]; read-out: pTGI): > 100 µM
LC50 (NCI-H322M): > 100 µM
GI50 (NCI-H322M; read-out: GI50): 14.3 µM
GI50 (NCI-H322M; read-out: pGI50 (converted)): 14.1 µM
TGI (NCI-H322M; read-out: pTGI (converted)): 100 µM
growth at 10 µM (PC-3): 35%
LC50 (50% lethal concentration) (KM12): > 100 µM
GI50 (KM12; read-out: GI50): 0.486 µM
GI50 (KM12; read-out: pGI50 (converted)): 0.49 µM
TGI (KM12; read-out: pTGI): > 100 µM
LC50 (NCI-H23 [2]): > 100 µM
GI50 (NCI-H23 [2]; read-out: GI50): 16.9 µM
GI50 (NCI-H23 [2]; read-out: pGI50 (converted)): 17 µM
TGI (NCI-H23 [2]; read-out: pTGI): > 100 µM
growth at 10 µM (SK-OV-3 [3]): 49.5%
growth at 10 µM (OVCAR-8): 51.2%
Activity (NCI-H23 [4]): inactive
LC50 (NCI-H522): > 100 µM
GI50 (NCI-H522; read-out: GI50): 0.0966 µM
GI50 (NCI-H522; read-out: pGI50 (converted)): 0.0955 µM
TGI (NCI-H522; read-out: pTGI (converted)): 0.631 µM
growth at 10 µM (HOP-62): 59.9%
GI50 (ACHN): 10.5 µM
CC50 (ACHN; read-out: pLC50 (the source's name) (converted)): > 100 µM
TGI (ACHN; read-out: pTGI): > 100 µM
LC50 (BT-549): 85.1 µM
GI50 (BT-549; read-out: GI50): 0.756 µM
GI50 (BT-549; read-out: pGI50 (converted)): 0.759 µM
TGI (BT-549; read-out: pTGI (converted)): 17.8 µM
growth at 10 µM (RPMI-8226): -29.9%
LC50 (SK-MEL-28): > 100 µM
GI50 (SK-MEL-28; read-out: GI50): 1.37 µM
GI50 (SK-MEL-28; read-out: pGI50 (converted)): 1.38 µM
TGI (SK-MEL-28; read-out: pTGI): > 100 µM
